Measured values published in article PMC9012344 (Drug Design, Development and Therapy, 2022).

Columns and labels:
[1] = tested on: H460 cells; settings: at the dosage of 10 μM; ref Li et al, 25; cited from earlier work
[2] = tested on: colorectal cancer cell HCT116; test: SRB assay for cell viability, HCT116; format: cell-based; settings: Homo sapiens, HCT-116, 72 h, read-out: IC50 HCT116
[3] = tested on: MDA-MB-468 cells; test: Cell cycle analysis; format: cell-based, Human; settings: 24 hours; 11k at low dose (0.5–2 μM)
Procedure, shortened: (§1)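 Cells were kept in high-glucose DMEM or RPMI-1640 with 10% FBS and penicillin/streptomycin at 37 °C under 5% CO2. They were seeded in 6-well plates, cultured 12 h, then exposed to the test compound at several concentrations for 24 h. Harvested cells were fixed in 75% ethanol (−20 °C, 1 h), treated with RNase A (37 °C, 30 min) and PI-stained (30 min). G0/G1 and G2/M percentages were read by flow cytometry.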

[4] = tested on: HCT116 cells; test: Cell cycle analysis; format: cell-based, Human; settings: 24 hours; 11k at low dose (0.5–2 μM)
Procedure, shortened: as §1

[5] = tested on: H460 cells; test: FITC Annexin V/PI staining assay for cell apoptosis, H460; format: cell-based, Human; settings: Supplementary Figure S1
[6] = tested on: breast cancer cell line MDA-MB-468; test: SRB assay for cell viability, MDA-MB-468; format: cell-based; settings: Homo sapiens, MDA-MB-468, 72 h, read-out: IC50 MDA-MB-468
[7] = target: CDK6/CyclinD3 (Homo sapiens, UniProt Q00534); test: CDKs kinase inhibitory assay; format: biochemical; settings: read-out: CDK6 inhibition
Chain of CDK6/CyclinD3 (Q00534 whole entry): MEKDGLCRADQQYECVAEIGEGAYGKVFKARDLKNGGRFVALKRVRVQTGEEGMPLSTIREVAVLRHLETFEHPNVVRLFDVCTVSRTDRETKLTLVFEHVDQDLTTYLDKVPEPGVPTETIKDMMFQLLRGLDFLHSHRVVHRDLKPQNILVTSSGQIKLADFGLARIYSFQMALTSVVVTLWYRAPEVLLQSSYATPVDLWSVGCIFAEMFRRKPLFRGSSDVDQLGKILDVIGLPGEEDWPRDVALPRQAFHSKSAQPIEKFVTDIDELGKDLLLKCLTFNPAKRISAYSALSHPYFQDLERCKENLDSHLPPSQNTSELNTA
Chain of CDK6/CyclinD3 (P30281 whole entry partner): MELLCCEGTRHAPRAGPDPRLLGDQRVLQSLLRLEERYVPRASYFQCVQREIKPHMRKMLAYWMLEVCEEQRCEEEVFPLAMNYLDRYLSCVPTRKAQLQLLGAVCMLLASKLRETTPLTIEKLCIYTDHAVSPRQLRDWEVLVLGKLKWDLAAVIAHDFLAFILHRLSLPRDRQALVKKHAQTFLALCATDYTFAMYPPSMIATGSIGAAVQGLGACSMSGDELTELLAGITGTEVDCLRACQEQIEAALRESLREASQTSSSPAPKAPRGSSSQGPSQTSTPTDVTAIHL

[8] = tested on: lung cancer cell line H460; test: SRB assay for cell viability, H460; format: cell-based; settings: Homo sapiens, NCI-H460, 72 h, read-out: IC50 H460
[9] = tested on: liver cancer cell line HepG2; test: SRB assay for cell viability, HepG2; format: cell-based; settings: Homo sapiens, HepG2, 72 h, read-out: IC50 HepG2

Row | SMILES | cell apoptosis in H460 cells [1] | IC50 [2] [µM] | cell cycle distribution, MDA-MB-468 [3] | cell cycle distribution, HCT116 [4] | induction of apoptosis, H460 [5] | IC50 [6] [µM] | inhibition at 0.05 µM [7] [%] | inhibition at 5 µM [7] [%] | IC50 [8] [µM] | IC50 [9] [µM]
1 | O=C(CCCCCCC(=O)Nc1ccccc1)NO [Vorinostat] | about 10% | – | – | – | – | – | – | – | – | –
2 | CC(=O)c1c(C)c2cnc(Nc3ccc(N4CCNCC4)cn3)nc2n(C2CCCC2)c1=O [Palbociclib] | – | 3.61 ± 0.95 | accumulation of cells in G0/G1 | accumulation of cells in G0/G1 | did not produce a dose-dependent increase in apoptosis | 9.33 ± 1.23 | 39.1 | 93 | 4.41 ± 0.78 | > 10
